Laboratory results from ChEMBL document CHEMBL1155457, “Discovery of the dual orexin receptor antagonist [(7R)-4-(5-chloro-1,3-benzoxazol-2-yl)-7-methyl-1,4-diazepan-1-yl][5-methyl-2-(2H-1,2,3-triazol-2-yl)phenyl]methanone (MK-4305) for the treatment of insomnia” (J Med Chem, 2010).
pIC50, pKi: −log10 of the molar value. Activity calls are given as the source filed them. The rule behind the calls is not given here.

Tests used:
Liver microsomes = assay: Idiosyncratic toxicity in human liver microsomes assessed GSH-derived reactive electrophilic adduct formation at 10 uM after 60 mins by UPLC/HRMS analysis relative to labetalol; design: species or system Microsome; details: 1 h
Method in brief: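 Pooled human liver microsomes (1 mg/mL protein) were incubated 60 min at 37 °C in 100 mM potassium phosphate pH 7.4. The mix held 10 μM compound, 1 mM MgCl2, 1 mM EDTA, 5 mM GSH and 1 mM NADPH. After quenching, GSH adducts were detected by UPLC/HRMS. Summed adduct peak areas were divided by the labetalol internal-standard area.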

[1] = molecular target: T1, Orexin/Hypocretin receptor type 1 (Homo sapiens, UniProt O43613); assay: Displacement of [3H](S)-N-(biphenyl-2-yl)-1-(2-(1-methyl-1H-benzo[d]imidazol-2-ylthio)acetyl)pyrrolidine-2-carboxamide from human OX1R expressed in CHO cells after 3 hrs by scintillation counting; assay type: cell-based
T1 sequence (O43613 whole entry): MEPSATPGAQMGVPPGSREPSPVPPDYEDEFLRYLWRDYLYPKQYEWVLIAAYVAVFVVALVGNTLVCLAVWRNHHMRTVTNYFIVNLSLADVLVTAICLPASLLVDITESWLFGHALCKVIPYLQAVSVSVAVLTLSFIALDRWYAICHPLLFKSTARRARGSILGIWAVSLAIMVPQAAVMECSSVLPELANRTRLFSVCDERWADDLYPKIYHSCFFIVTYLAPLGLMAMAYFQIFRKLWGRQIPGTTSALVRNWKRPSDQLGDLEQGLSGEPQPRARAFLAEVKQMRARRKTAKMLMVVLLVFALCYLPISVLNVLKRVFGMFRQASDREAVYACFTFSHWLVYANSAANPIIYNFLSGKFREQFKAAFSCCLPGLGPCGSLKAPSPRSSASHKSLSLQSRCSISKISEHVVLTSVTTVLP

[2] = molecular target: T1, Orexin/Hypocretin receptor type 1; assay: Displacement of [3H]N-cyclobutyl-5-methyl-N-(2-(1-methyl-1H-benzo[d]imidazol-2-ylthio)ethyl)-2-(2H-1,2,3-triazol-2-yl)benzamide from human OX1R expressed in CHO cells after 20 hrs by scintillation counting; assay type: cell-based
Orexin receptor type 2 [3] = molecular target: T2, Orexin receptor type 2 (Homo sapiens, UniProt O43614); assay: Displacement of [3H](S)-N-(2-(1H-pyrrol-1-yl)phenyl)-1-(2-(1-methyl-1H-benzo[d]imidazol-2-ylthio)acetyl)pyrrolidine-2-carboxamide from human OX2R expressed in CHO cells after 3 hrs by scintillation counting; assay type: cell-based
T2 sequence (O43614 whole entry): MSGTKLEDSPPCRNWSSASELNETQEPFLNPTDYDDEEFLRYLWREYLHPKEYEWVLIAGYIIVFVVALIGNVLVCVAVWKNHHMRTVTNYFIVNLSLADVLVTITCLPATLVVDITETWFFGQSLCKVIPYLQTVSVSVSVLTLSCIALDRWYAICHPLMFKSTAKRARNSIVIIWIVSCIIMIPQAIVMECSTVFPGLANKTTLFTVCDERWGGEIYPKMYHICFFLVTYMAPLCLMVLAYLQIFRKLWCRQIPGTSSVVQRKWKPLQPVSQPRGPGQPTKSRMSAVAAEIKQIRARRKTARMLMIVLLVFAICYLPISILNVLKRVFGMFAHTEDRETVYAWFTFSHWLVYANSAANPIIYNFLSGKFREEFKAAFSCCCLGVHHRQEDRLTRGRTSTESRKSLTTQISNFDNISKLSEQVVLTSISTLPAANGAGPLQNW

[4] = molecular target: T1, Orexin/Hypocretin receptor type 1; assay: Antagonist activity at human OX1R expressed in CHO cells assessed as inhibition of orexin-A-induced intracellular calcium mobilization after 5 mins by FLIPR assay; assay type: functional, cell-based
Orexin receptor type 2 [5] = molecular target: T2, Orexin receptor type 2; assay: Antagonist activity at human OX2R expressed in CHO cells assessed as inhibition of orexin-A-induced intracellular calcium mobilization after 5 mins by FLIPR assay; assay type: functional, cell-based
[6] = Clearance in dog at 0.5 mg/kg, iv; assay type: ADME, organism-based, Canis lupus familiaris; design: dose 0.5 mg/kg, route intravenous; details: in vivo
Method in brief: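 Dogs received an IV dose with DMSO as vehicle (n = 3). Clearance was derived from plasma pharmacokinetics.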

[7] = Lipophilicity, log P of the compound; assay type: physicochemical; details: octanol/water
Rattus norvegicus [8] = assay: Antiinsomnic activity in Sprague-Dawley rat assessed as decrease in active wake duration at 30 mg/kg/day, po measured with 3 to 4 hrs post last dose; assay type: functional, organism-based
Method in brief: (§1)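 Telemetry-implanted rats with ECoG and EMG electrodes placed under isoflurane, recovered at least two weeks, 12 h light:dark cycle. 30 mg/kg free base suspended in 20% aqueous TPGS given by oral gavage 5 h into the active phase. Crossover design with four rats, one week on drug and one on vehicle. Automated staging in 30 min bins, averaged over seven nights, mixed ANOVA.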

Rattus norvegicus [9] = assay: Antiinsomnic activity in Sprague-Dawley rat assessed as increase in rapid-eye movement at 30 mg/kg/day, po measured with 3 to 4 hrs post last dose; assay type: functional, organism-based; method in brief: as §1
Rattus norvegicus [10] = assay: Antiinsomnic activity in Sprague-Dawley rat assessed as increase in delta sleep duration at 30 mg/kg/day, po measured with 3 to 4 hrs post last dose; assay type: functional, organism-based; method in brief: as §1
Rattus norvegicus [11] = assay: Antiinsomnic activity in Sprague-Dawley rat assessed as decrease in light sleep duration at 30 mg/kg/day, po measured with 3 to 4 hrs post last dose; assay type: functional, organism-based; method in brief: as §1
[12] = Cmax in Sprague-Dawley rat CSF at 30 mg/kg/day, po; assay type: ADME, organism-based, Cerebrospinal fluid; design: dose 30 mg/kg/day, route oral
[13] = Drug level in Sprague-Dawley rat CSF at 30 mg/kg/day, po; assay type: ADME, organism-based, Cerebrospinal fluid; design: route oral; details: in vivo, read-out: Drug uptake
Rattus norvegicus [14] = assay: In vivo occupancy of human OX2R ubiquitously overexpressed in iv dosed transgenic rat after 30 mins; assay type: functional
Method in brief: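 Transgenic human OX2R rats were infused IV over 30 min at 0.1-2.0 mg/kg in 25% hydroxypropyl-β-cyclodextrin, then sacrificed. Brain homogenate at 10 mg tissue/mL was incubated with 200 pM radioligand at room temperature and filtered at 2-15 min. Nonspecific binding was set with 1 μM unlabeled DORA. Occupancy = (1 - slope_drug/slope_vehicle) × 100; Occ90 came from nonlinear fit.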

[15] = Drug level in human OX2R overexpressing transgenic rat plasma at 1.34 mg/kg, iv after 30 mins; assay type: ADME, organism-based; design: dose 1.34 mg/kg, route intravenous; details: read-out: Drug uptake
Method in brief: (§2)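 Transgenic rats expressing human OX2R received a 30 min IV infusion, 0.1-2.0 mg/kg, in 25% hydroxypropyl-β-cyclodextrin. They were then sacrificed, and brain, plasma and CSF were frozen. Drug levels were measured by LCMS.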

[16] = Drug level in human OX2R overexpressing transgenic rat brain at 1.34 mg/kg, iv after 30 mins; assay type: ADME, organism-based; design: dose 1.34 mg/kg, route intravenous; details: read-out: Drug uptake; method in brief: as §2
[17] = Drug level in human OX2R overexpressing transgenic rat CSF at 1.34 mg/kg, iv after 30 mins; assay type: ADME, organism-based, Cerebrospinal fluid; design: dose 1.34 mg/kg, route intravenous; details: read-out: Drug uptake; method in brief: as §2
Rattus norvegicus [18] = assay: In vivo occupancy of human OX2R ubiquitously overexpressed in transgenic rat at 30 mg/kg/day, iv after 30 mins; assay type: functional
[19] = Thermal stability of the compound; assay type: physicochemical
[20] = Chemical stability in pH-dependent solution; assay type: physicochemical
[21] = Aqueous solubility of the compound; assay type: physicochemical; details: buffer
[22] = Genotoxicity in Salmonella Typhimurium by Ames test; assay type: toxicity; details: salmonella enterica subsp. enterica serovar typhimurium
Canis familiaris = organism: Canis familiaris; assay: Cardiotoxicity in dog; assay type: toxicity, organism-based, Canis lupus familiaris; details: in vivo
[23] = Plasma protein binding in rat; assay type: ADME, cell-free; details: read-out: PPB
[24] = Plasma protein binding in human; assay type: ADME, cell-free; details: read-out: PPB
Rattus norvegicus [25] = assay: Clearance in rat at 2 mg/kg, iv; assay type: ADME, organism-based; design: dose 2 mg/kg, route intravenous; details: in vivo
Method in brief: (§3)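 IV PK in DMSO vehicle: rat at 2 mg/kg, dog at 0.5 mg/kg. Clearance, Vd_ss and terminal half-life were derived from plasma levels.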

[26] = Volume of distribution at steady state in rat at 2 mg/kg, iv; assay type: ADME, organism-based; design: dose 2 mg/kg, route intravenous; details: in vivo, read-out: Vdss; method in brief: as §3
[27] = Terminal half life in rat at 2 mg/kg, iv; assay type: ADME, organism-based; design: dose 2 mg/kg, route intravenous; details: in vivo, read-out: beta t1/2 (converted); method in brief: as §3
[28] = Volume of distribution at steady state in dog at 0.5 mg/kg, iv; assay type: ADME, organism-based, Canis lupus familiaris; design: dose 0.5 mg/kg, route intravenous; details: in vivo, read-out: Vdss; method in brief: as §3
[29] = Terminal half life in dog at 0.5 mg/kg, iv; assay type: ADME, organism-based, Canis lupus familiaris; design: dose 0.5 mg/kg, route intravenous; details: in vivo, read-out: beta t1/2 (converted); method in brief: as §3
[30] = AUC in dog at 3 mg/kg, po; assay type: ADME, organism-based, Canis lupus familiaris; design: dose 3 mg/kg, route oral; details: plasma
[31] = Cmax in dog at 3 mg/kg, po; assay type: ADME, organism-based, Canis lupus familiaris; design: dose 3 mg/kg, route oral; details: in vivo
[32] = Oral bioavailability in dog at 3 mg/kg; assay type: ADME, organism-based, Canis lupus familiaris; details: in vivo
[33] = Tmax in dog at 3 mg/kg, po; assay type: ADME, organism-based, Canis lupus familiaris; design: dose 3 mg/kg, route oral; details: in vivo
[34] = AUC in rat at 10 mg/kg, po; assay type: ADME, organism-based; design: dose 10 mg/kg, route oral; details: plasma
[35] = Cmax in rat at 10 mg/kg, po; assay type: ADME, organism-based; design: dose 10 mg/kg, route oral; details: in vivo
[36] = Tmax in rat at 10 mg/kg, po; assay type: ADME, organism-based; design: dose 10 mg/kg, route oral; details: in vivo
[37] = Oral bioavailability in rat at 10 mg/kg; assay type: ADME, organism-based; details: in vivo

Work on C[C@@H]1CCN(c2ncc3c(n2)CCCC3)CCN1C(=O)c1ccccc1-n1nccn1 yielded a Ratio (Liver microsomes) of 0.7, a pKi [1] of 9.11 and a pKi [2] of 9.11. For the same compound, the pKi (Orexin receptor type 2 [3]) was 9.55, the pIC50 [4] was 7.62 and the pIC50 (Orexin receptor type 2 [5]) was 7.55. It also gave a clearance [6] of 9.2 mL/min/kg.
In the case of Cc1ccc(-n2nccn2)c(C(=O)N2CCN(c3nc4cc(Cl)ccc4o3)CC[C@H]2C)c1 [SUVOREXANT], the logP [7] was 3.6, the Activity (Rattus norvegicus [8]) was “Active” and the Activity (Rattus norvegicus [9]) was “Active”. The Activity (Rattus norvegicus [10]) was “Active”, the Activity (Rattus norvegicus [11]) was “Active” and the Cmax [12] was 2100 nM. The concentration [13] was 21 nM, the Activity (Rattus norvegicus [14]) was 1.34 mg/kg and the concentration at 0.5 h [15] was 1070 nM. The concentration at 0.5 h [16] was 1180 nM, the concentration at 0.5 h [17] was 13 nM and the Activity (Rattus norvegicus [18]) was greater than 90%. The Stability [19] was “Stable”, the Stability [20] was “Stable” and the solubility [21] was “Soluble”. The Activity [22] was “Non-toxic”, the Activity (Canis familiaris) was “Non-toxic” and the fraction unbound [23] was 0.01. It also gave a fraction unbound [24] of 0.01, a clearance (Rattus norvegicus [25]) of 44 mL/min/kg and a Vd [26] of 2.6 L/kg. The half-life [27] was 36 min, the clearance [6] was 4 mL/min/kg and the Vd [28] was 0.8 L/kg. The half-life [29] was 198 min, the AUC [30] was 16.9 µM·h and the Cmax [31] was 3200 nM. The bioavailability [32] was 56%, the Tmax [33] was 30 min and the AUC [34] was 1.7 µM·h. It also gave a Cmax [35] of 480 nM, a Tmax [36] of 30 min and a bioavailability [37] of 19%.
In the case of Cc1ccc(-n2nccn2)c(C(=O)N2CCN(c3ncc4ccccc4n3)CC[C@H]2C)c1, the pKi [1] was 9.41, the pKi [2] was 9.41 and the pKi (Orexin receptor type 2 [3]) was 9.44. For the same compound, the pIC50 [4] was 7.52, the pIC50 (Orexin receptor type 2 [5]) was 7.52 and the clearance [6] was 6 mL/min/kg. It also gave a bioavailability [32] of less than 5%.
Cc1ccc(-n2nccn2)c(C(=O)N2CCN(c3nc4ccccc4o3)CC[C@H]2C)c1 gave a pKi [1] of 8.39, a pKi [2] of 8.39 and a pKi (Orexin receptor type 2 [3]) of 8.49. For the same compound, the pIC50 [4] was 7.62, the pIC50 (Orexin receptor type 2 [5]) was 7.24 and the clearance [6] was 2.4 mL/min/kg.
Work on C[C@H]1CCN(c2ncc3ccccc3n2)CCN1C(=O)c1ccccc1-n1nccn1 yielded a pKi [1] of 7.27, a pKi [2] of 7.27 and a pKi (Orexin receptor type 2 [3]) of 8.07.
